Where a chain is given by its changes, count along the chain named. Calls of active or inactive are those of the source. No cut-off for these calls is given here. A value given as a limit tells only on which side of the number the result lay.

In one series the test system is Canis familiaris. Nature of the series: Toxicity in dog assessed as ataxia at 15 mg/kg, po administered as single dose using spray dried dispersion formulation after 0.8 hrs. It counts as organism-based, Canis lupus familiaris. The note with it: in vivo. An outline of the steps:
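Dog single oral dose escalation: 1/sex at 5 mg/kg for each formulation; 1 female at 15 mg/kg. Spray-dried dispersion: 23% drug loading with 0.5% methylcellulose and 100 mM citrate buffer. Clinical signs timed in approximate hours postdose; unbound plasma Cmax.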

In series [1] the target is Muscarinic acetylcholine receptor M3 (Homo sapiens, UniProt P20309). Nature of the series: Agonist activity at human muscarinic acetylcholine receptor M3 expressed in CHO cells assessed as increase in calcium mobilization incubated for 10 mins by Fluo-8-AM dye based FLIPR assay. Type of series: cell-based. In a few lines: (§1)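 Recombinant functional human M2–M5 assays, each run in agonist and PAM modes at concentrations up to 10 μM.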
A general note: A change in cytosolic calcium serves as a functional read-out for many receptors and channels.

A short description of series [2]: Positive allosteric modulation of muscarinic acetylcholine receptor M1 in Hartley guinea pig ileum longitudinal muscle myenteric plexus assessed as increase in acetylcholine-induced tissue contraction after 10 mins in presence of donepezil. The note with it: Cavia porcellus.
The test system of the next series is Brain. Nature of the series: Unbound brain concentration in scopolamine-induced memory impairment Wistar rat model at 0.32 mg/kg, sc measured after 1.25 hrs by LC-MS/MS analysis. Type of series: ADME, organism-based. The note with it: in vivo.
Series [3] is described as follows: Ratio of unbound AUC in iv or po dosed mouse brain to plasma. Type of series: ADME, organism-based.
Series [4] is described as follows: Selectivity ratio of EC50 for human muscarinic acetylcholine receptor M4 expressed in CHO cells to EC50 for human muscarinic acetylcholine receptor M1 expressed in CHO cells. Type of series: ADME, cell-based.
Series [5] can be described thus: Oral bioavailability in dog at 0.5 mg/kg administered as single dose. Type of series: ADME, organism-based, Canis lupus familiaris. The note with it: in vivo.
Series [6] can be described thus: Ratio of AUC in iv or po dosed mouse brain to plasma. Type of series: ADME, organism-based. The note with it: read-out: Ratio AUC. An outline of the steps: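 Brain/plasma ratio computed from AUC of total drug in brain and total drug in plasma.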
The next series concerns Mus musculus. Nature of the series: In vivo agonist activity at muscarinic acetylcholine receptor M1 in C57BL/6 mouse assessed as unbound brain concentration required to show 2 fold increase in IP1 accumulation in striatum at 1 to 10 mg/kg, sc measured after 2 hrs. It counts as organism-based. An outline of the steps: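 Cb,u giving a 2-fold rise in striatal IP1 in C57BL/6 mice, estimated by interpolation of individual-mouse IP1 versus free brain exposure data.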

The target in series [7] is T1, Muscarinic acetylcholine receptor M1 (Homo sapiens, UniProt P11229).
T1 sequence (P11229 whole entry): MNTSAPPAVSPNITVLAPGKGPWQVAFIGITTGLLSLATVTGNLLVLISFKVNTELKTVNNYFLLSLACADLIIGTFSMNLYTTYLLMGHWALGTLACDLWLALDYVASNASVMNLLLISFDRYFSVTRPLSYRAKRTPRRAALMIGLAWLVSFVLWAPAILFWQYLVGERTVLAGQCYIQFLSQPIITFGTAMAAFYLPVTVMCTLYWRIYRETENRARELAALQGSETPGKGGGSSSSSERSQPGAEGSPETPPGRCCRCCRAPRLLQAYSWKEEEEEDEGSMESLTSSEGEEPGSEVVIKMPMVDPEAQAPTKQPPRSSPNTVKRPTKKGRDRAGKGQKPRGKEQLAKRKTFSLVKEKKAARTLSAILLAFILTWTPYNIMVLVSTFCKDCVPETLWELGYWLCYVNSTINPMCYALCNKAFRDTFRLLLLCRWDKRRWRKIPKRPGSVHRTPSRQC
Nature of the series: Ratio of intrinsic activity at human muscarinic acetylcholine receptor M1 expressed in CHO cells by beta-arrestin recruitment assay to intrinsic activity at human muscarinic acetylcholine receptor M1 expressed in CHO cells assessed as increase in calcium mobilization. It counts as ADME, cell-based. (In general: Recruitment of arrestin is a read-out of receptor activation apart from second messengers.)

For series [8], the target named is T2, Muscarinic acetylcholine receptor M2 (Homo sapiens, UniProt P08172).
T2 sequence (P08172 whole entry): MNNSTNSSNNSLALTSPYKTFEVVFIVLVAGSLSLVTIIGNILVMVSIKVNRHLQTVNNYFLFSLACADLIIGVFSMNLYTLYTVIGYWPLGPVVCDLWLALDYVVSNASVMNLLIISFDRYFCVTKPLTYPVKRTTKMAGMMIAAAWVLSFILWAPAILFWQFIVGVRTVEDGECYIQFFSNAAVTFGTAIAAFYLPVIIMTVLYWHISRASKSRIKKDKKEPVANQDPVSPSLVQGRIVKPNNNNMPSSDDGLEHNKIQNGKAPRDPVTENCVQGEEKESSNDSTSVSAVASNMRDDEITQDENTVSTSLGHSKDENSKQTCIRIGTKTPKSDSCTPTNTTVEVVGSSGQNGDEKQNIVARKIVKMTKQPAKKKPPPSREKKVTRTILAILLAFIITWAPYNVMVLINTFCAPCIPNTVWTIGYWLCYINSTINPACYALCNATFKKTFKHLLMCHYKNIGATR
In words: Positive allosteric modulation of human muscarinic acetylcholine receptor M2 expressed in CHO cells assessed as increase in acetylcholine-induced cAMP accumulation up to 10 uM after 2 hrs by cAMP-Glo assay. It counts as cell-based. In a few lines: as §1
Background: cAMP levels reflect the balance of adenylyl cyclase and phosphodiesterase activity.

A further series deals with Rattus norvegicus. Nature of the series: Reversal of scopolamine-induced memory impairment in Wistar rat assessed as […] in hidden platform during 5 days training period at 0.32 to 3.2 mg/kg, sc administered 15 mins prior to test for 5 consecutive days followed by scopolamine challenge 30 mins prior to test by Morris water maze test. It counts as functional, organism-based.

Series [9] concerns the target T1, Muscarinic acetylcholine receptor M1. Nature of the series: Agonist activity at human muscarinic acetylcholine receptor M1 expressed in CHO cells assessed as increase in calcium mobilization at 13 uM incubated for 10 mins by Fluo-8-AM dye based FLIPR assay relative to control. It counts as cell-based. The note with it: read-out: %max.
Series [10] has the same target. In words: Ratio of positive allosteric modulation of human muscarinic acetylcholine receptor M1 expressed in CHO cells assessed as increase in acetylcholine-induced calcium mobilization by measuring functional co-operativity with acetylcholine to Kb human muscarinic acetylcholine receptor M1 expressed in CHO cells assessed as increase in calcium mobilization. Type of series: ADME, cell-based.

Series [11] has as its target T3, Muscarinic acetylcholine receptor M1 (Rattus norvegicus, UniProt P08482).
T3 sequence (P08482 whole entry): T1 sequence (P11229 whole entry) with A5V, T254S, P309S, R320K, A337G, I413V
In words: Positive allosteric modulation of muscarinic acetylcholine receptor M1 in Sprague-Dawley rat brain hippocampal slices assessed as increase in carbachol-induced firing rate at CA1 pyramidal neurons after 10 mins by electrophysiology method. An outline of the steps: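 Rat hippocampal slices; spontaneous action potentials recorded from CA1 pyramidal neurons, read as spike rate. Agonist mode has no carbachol; PAM mode uses an EC20 level of carbachol. Top concentration tested was 3 μM.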

Sequence of Muscarinic acetylcholine receptor M3 (P20309 whole entry): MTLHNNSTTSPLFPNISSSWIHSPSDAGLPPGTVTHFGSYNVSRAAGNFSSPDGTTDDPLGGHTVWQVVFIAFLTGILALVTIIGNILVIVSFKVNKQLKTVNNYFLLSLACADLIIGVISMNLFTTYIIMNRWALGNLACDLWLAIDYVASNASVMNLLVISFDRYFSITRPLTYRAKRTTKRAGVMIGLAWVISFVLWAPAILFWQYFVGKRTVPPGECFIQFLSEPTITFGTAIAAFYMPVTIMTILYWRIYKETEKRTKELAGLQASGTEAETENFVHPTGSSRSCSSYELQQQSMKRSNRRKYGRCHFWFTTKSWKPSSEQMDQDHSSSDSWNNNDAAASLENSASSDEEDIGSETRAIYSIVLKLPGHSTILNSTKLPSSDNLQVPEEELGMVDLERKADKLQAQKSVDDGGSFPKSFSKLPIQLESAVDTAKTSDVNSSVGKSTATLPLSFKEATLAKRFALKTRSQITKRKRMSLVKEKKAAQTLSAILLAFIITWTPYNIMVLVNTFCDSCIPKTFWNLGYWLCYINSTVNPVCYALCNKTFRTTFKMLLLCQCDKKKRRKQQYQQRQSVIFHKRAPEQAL

Usually EC50 stands for the concentration needed to bring the measured effect to its halfway point. For orientation: bioavailability means dose-corrected exposure relative to a reference, in per cent. Higher therefore signals much systemic uptake. As for `Cc1cc2c(cc1Cc1ccc(-c3cocn3)cc1)C(=O)N([C@H]1CCOC[C@@H]1O)C2`, the Activity entry in the series on Canis familiaris was “Toxic”; in [8], “Not Active”; in series [11], “Dose-dependent effect”. Further, the EC50 in [1] is more than 10000 nM; in series [2], 46 nM. Further, the “Drug uptake(free)” value is 3.4 nM in the series with Brain and 22 nM with Mus musculus. In addition, the Kp uu in series [3] was 0.3. Further, the “Ratio EC50” value in series [4] is more than 200. Besides, in [5], the bioavailability came to 65%. Further, the Kp in [6] came to 0.1. Further, the values for the Ratio in series [7] and in [10] were 1.4 and 70, respectively. Also, in the series on Rattus norvegicus, the outcome was Active. The Emax at 13 µM in series [9] was 23%.

These data come from ChEMBL document CHEMBL4017487, “Design and Synthesis of γ- and δ-Lactam M1 Positive Allosteric Modulators (PAMs): Convulsion and Cholinergic Toxicity of an M1-Selective PAM with Weak Agonist Activity” (J Med Chem, 2017).
